Test results taken from article PMC7497807 (Blood cancer discovery, 2020).
No end group written: not given here.

Target: T1, MBP-ENL (Homo sapiens, UniProt Q03111)
T1 sequence (Q03111 1-559): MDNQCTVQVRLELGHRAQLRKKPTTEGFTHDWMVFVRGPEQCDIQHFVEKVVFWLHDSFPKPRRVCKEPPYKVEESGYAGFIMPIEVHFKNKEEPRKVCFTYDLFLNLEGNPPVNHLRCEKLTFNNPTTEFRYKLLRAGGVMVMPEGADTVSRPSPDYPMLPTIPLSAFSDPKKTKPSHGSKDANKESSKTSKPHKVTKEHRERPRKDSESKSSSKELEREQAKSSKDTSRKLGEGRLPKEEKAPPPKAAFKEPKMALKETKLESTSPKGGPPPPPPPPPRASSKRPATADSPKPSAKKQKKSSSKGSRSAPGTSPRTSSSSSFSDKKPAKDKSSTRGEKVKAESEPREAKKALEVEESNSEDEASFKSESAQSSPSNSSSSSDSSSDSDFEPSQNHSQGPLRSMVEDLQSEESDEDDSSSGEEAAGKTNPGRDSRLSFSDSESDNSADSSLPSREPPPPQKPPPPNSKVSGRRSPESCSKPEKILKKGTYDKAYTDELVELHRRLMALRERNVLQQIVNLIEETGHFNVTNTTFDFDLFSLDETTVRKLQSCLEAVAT
Assay: FA binding of fluorescein-labeled peptides to MBP-ENL
Conditions: fluorescence anisotropy, fluorescein-labeled peptide, MBP-ENL versus MBP-AF9
Procedure, shortened: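 Fluorescence anisotropy titrations of fluoresceinated peptides spanning the AF9-binding motif of each binding partner, run with MBP-ENL and, in parallel, MBP-AF9. A KD was obtained for each protein–peptide pair, and the fold change was taken as AF9 KD/ENL KD. Each measurement was run in three replicates, with error given as SEM.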

FITC-CBX8: fluorescein-labeled CBX8 peptide (AQGGRPSLIARIPVARILGDPEEE; also: fluorescein-labeled, attachment not given here)
affinity for ENL compared with affinity for AF9 (in words): substantial enhancement in binding
